The values that follow come from ChEMBL document CHEMBL1123747, “N-methyl derivatives of the 5-HT2 agonist 1-(4-bromo-2,5-dimethoxyphenyl)-2-aminopropane” (J Med Chem, 1987).

The term ED50 denotes the dose at which the effect has come halfway, by size or by number of responders. For orientation: Ki means a dissociation constant, usually derived from enzyme kinetics or from competition with a known ligand. A high value points to lower affinity.

The species named for experiment [1] is Rattus norvegicus. The experiment is described as follows: The compound was tested for effective dose ( ED 50) against stimulus generation with rats trained to discriminate (R) (-)-DOB from saline. It is filed as functional. The method in brief:
(§1)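 Male Sprague-Dawley rats (n = 6) on a two-lever operant task for sweetened milk, VI 15-s schedule. Trained to discriminate 0.2 mg/kg ip training drug from 1.0 mL/kg 0.9% saline, 15 min pre-session. Test doses were given ip in random order to groups of 3–6, with 15-min pretreatment and a 2.5-min extinction session. ED50 was calculated from dose-response data.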

The species named for experiment [2] is Rattus norvegicus. The experiment can be described thus: The number of responses made on the (R)(-)-DOB appropriate level, generation studies was calculated at dose 0.2 mg / kg. Format: functional. The method in brief: (§2)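 Male Sprague-Dawley rats (n = 6) were trained on a two-lever operant task for sweetened-milk reward to discriminate 0.2 mg/kg (R)-(-)-DOB-HCl ip from 1.0 mL/kg 0.9% saline, with a VI 15-s schedule and 15-min sessions. Test doses were given ip 15 min before a 2.5-min extinction session, in random order, to groups of 3-6 rats. Read-out was % drug-lever responses; fewer than five total responses counted as disrupted.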

The species entered for experiment [3] is Rattus norvegicus. The experiment is described as follows: The number of responses made on the (R)(-)-DOB appropriate level, generation studies was calculated at dose 0.4 mg / kg. Format: functional. The method, boiled down: as §2
The species named for experiment [4] is Rattus norvegicus. The experiment is described as follows: The number of responses made on the (R)(-)-DOB appropriate level, generation studies was calculated at dose 0.7 mg / kg. Format: functional. The method in brief: as §2
For experiment [5], the species on record is Rattus norvegicus. The experiment is described as follows: The number of responses made on the (R)(-)-DOB appropriate level, generation studies was calculated at dose 1.1 mg / kg. It is filed as functional. The method in brief: as §2
For experiment [6], the species on record is Rattus norvegicus. The experiment can be described thus: The number of animals responding per number of animals receiving the drug(4/4) in the stimulus-generation studies was calculated at dose 1.1 mg / kg. Format: functional. The method in brief:
(§3)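 Male Sprague-Dawley rats were trained to discriminate 0.2 mg/kg ip training drug from saline (two levers, VI 15-s, milk reward). Test doses were given ip 15 min pre-session in random order to groups of 3–6. In the 2.5-min extinction session, rats making fewer than five total responses were counted as disrupted. N is animals responding over animals dosed.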

The species entered for experiment [7] is Rattus norvegicus. The experiment is described as follows: The number of animals responding per number of animals receiving the drug(3/3) in the stimulus-generation studies was calculated at dose 0.7 mg / kg. It is filed as functional. The method in brief:
as §3

For experiment [8], the species on record is Rattus norvegicus. The experiment is described as follows: The number of animals responding per number of animals receiving the drug(3/4) in the stimulus-generation studies was calculated at dose 0.4 mg / kg. Format: functional. The method in brief: as §3
For experiment [9], the species on record is Rattus norvegicus. The experiment is described as follows: The mean responses per minute during the 2.5 min extinction session in the stimulus-generation studies was calculated at dose 0.2 mg / kg. Format: functional. The method, boiled down: (§4)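 Rats were trained on a two-lever drug-versus-saline discrimination (0.2 mg/kg ip training dose, VI 15-s, food reward). Challenge doses were given ip 15 min before a 2.5-min extinction test, in random order, to groups of 3–6 rats, with at least three training sessions between tests. Response rate is responses per minute over the extinction session.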

Experiment [10] is filed under the species Rattus norvegicus. The experiment can be described thus: The mean responses per minute during the 2.5 min extinction session in the stimulus-generation studies was calculated at dose 0.4 mg / kg. Format: functional. The method in brief: as §4
For experiment [11], the species on record is Rattus norvegicus. The experiment can be described thus: The mean responses per minute during the 2.5 min extinction session in the stimulus-generation studies was calculated at dose 0.7 mg / kg. Format: functional. The method, boiled down:
as §4

The species named for experiment [12] is Rattus norvegicus. The experiment can be described thus: The mean responses per minute during the 2.5 min extinction session in the stimulus-generation studies was calculated at dose 1.1 mg / kg. It is filed as functional. The method, boiled down: as §4
Experiment [13] is filed under the species Rattus norvegicus. The experiment is described as follows: The number of animals responding per number of animals receiving the drug(3/3) in the stimulus-generation studies was calculated at dose 0.2 mg / kg. It is filed as functional. The method in brief: as §3
For experiment [14], the target named is T1, Serotonin 2 (5-HT2) receptor (Rattus norvegicus, UniProt P30994+P08909+P14842). The experiment is described as follows: Affinity towards [3H]- DOB -labeled 5-hydroxytryptamine 2 receptor sites in rat cortical homogenates.
Experiment [15] concerns the target T1, Serotonin 2 (5-HT2) receptor. The experiment can be described thus: Affinity towards [3H]- ketanserin-labeled 5-hydroxytryptamine 2 receptor sites in rat cortical homogenates. The method in brief: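 Label was 0.4 nM [3H]ketanserin, with 11 competitor concentrations run in triplicate and nonspecific binding defined by 1 μM cinanserin. Bound ligand was filtered onto glass fibre and counted by scintillation. IC50 came from nonlinear regression; Ki = IC50/(1+[D]/KD).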

The species entered for experiment [16] is Rattus norvegicus. The experiment can be described thus: The compound was tested for effective dose ( ED 50) against stimulus generation with rats trained to discriminate (R) (-)-DOB from saline. Format: functional. The method in brief:
as §1

The test system of experiment [17] is Rattus norvegicus. The experiment can be described thus: The number of responses made on the (R)(-)-DOB appropriate lever, generation studies was calculated at dose 1.0 mg/kg. It is filed as functional. The method, boiled down:
as §2

Experiment [18] has as its system Rattus norvegicus. The experiment is described as follows: The number of responses made on the (R)(-)-DOB appropriate lever, generation studies was calculated at dose 0.3 mg/kg. It is filed as functional. The method in brief: as §2
Experiment [19] deals with Rattus norvegicus. The experiment is described as follows: The number of responses made on the (R)(-)-DOB appropriate lever, generation studies was calculated at dose 0.6 mg/kg. It is filed as functional. The method, boiled down: as §2
Experiment [20] relates to Rattus norvegicus. The experiment is described as follows: The number of responses made on the (R)(-)-DOB appropriate lever, generation studies was calculated at dose 1.2 mg/kg. Format: functional. The method, boiled down: as §2
In experiment [21] the test system is Rattus norvegicus. The experiment is described as follows: The number of responses made on the (R)(-)-DOB appropriate lever, generation studies was calculated at dose 1.3 mg/kg. Format: functional. The method, boiled down:
as §2

In experiment [22] the test system is Rattus norvegicus. The experiment can be described thus: The number of responses made on the (R)(-)-DOB appropriate lever, generation studies was calculated at dose 1.4 mg/kg; NR means not responding. It is filed as functional, organism-based. Details: dose 1.4 mg/kg. The method in brief:
as §2

Experiment [23] deals with Rattus norvegicus. The experiment can be described thus: The number of responses made on the (R)(-)-DOB appropriate lever, generation studies was calculated at dose 1.5 mg/kg; NR means not responding. Format: functional, organism-based. Set-up: dose 1.5 mg/kg. The method, boiled down:
as §2

Experiment [24] concerns Rattus norvegicus. The experiment can be described thus: The number of animals responding per number of animals receiving the drug (2/6)in the stimulus-generation studies was calculated at dose 1.5 mg/kg. It is filed as functional. The method, boiled down:
as §3

Experiment [25] concerns Rattus norvegicus. The experiment can be described thus: The number of animals responding per number of animals receiving the drug (3/3) in the stimulus-generation studies was calculated at dose 0.3 mg/kg. Format: functional. The method, boiled down:
as §3

Experiment [26] concerns Rattus norvegicus. The experiment is described as follows: The number of animals responding per number of animals receiving the drug (3/3)in the stimulus-generation studies was calculated at dose 1.0 mg/kg. It is filed as functional. The method in brief:
as §3

Experiment [27] concerns Rattus norvegicus. The experiment is described as follows: The number of animals responding per number of animals receiving the drug (4/4)in the stimulus-generation studies was calculated at dose 0.6 mg/kg. Format: functional. The method, boiled down: as §3
Experiment [28] has as its system Rattus norvegicus. The experiment is described as follows: The number of animals responding per number of animals receiving the drug (5/5)in the stimulus-generation studies was calculated at dose 1.3 mg/kg. Format: functional. The method in brief: as §3
The subject of experiment [29] is Rattus norvegicus. The experiment can be described thus: The number of animals responding per number of animals receiving the drug(2/6) in the stimulus-generation studies was calculated at dose 1.4 mg/kg. It is filed as functional. The method in brief: as §3
In experiment [30] the test system is Rattus norvegicus. The experiment can be described thus: The number of animals responding per number of animals receiving the drug(3/4) in the stimulus-generation studies was calculated at dose 1.2 mg/kg. Format: functional. The method, boiled down: as §3
The subject of experiment [31] is Rattus norvegicus. The experiment is described as follows: The mean responses per minute during the 2.5 min extinction session in the stimulus-generation studies was calculated at dose 1.2 mg/kg. It is filed as functional. The method in brief: as §4
The test system of experiment [32] is Rattus norvegicus. The experiment can be described thus: The mean responses per minute during the 2.5 min extinction session in the stimulus-generation studies was calculated at dose 1.3 mg/kg. It is filed as functional. The method in brief:
as §4

For experiment [33], the system named is Rattus norvegicus. The experiment can be described thus: The mean responses per minute during the 2.5 min extinction session in the stimulus-generation studies was calculated at dose 0.3 mg/kg. Format: functional. The method, boiled down: as §4
Experiment [34] has as its system Rattus norvegicus. The experiment can be described thus: The mean responses per minute during the 2.5 min extinction session in the stimulus-generation studies was calculated at dose 1.0 mg/kg. It is filed as functional. The method in brief:
as §4

Experiment [35] has as its system Rattus norvegicus. The experiment is described as follows: The mean responses per minute during the 2.5 min extinction session in the stimulus-generation studies was calculated at dose 0.6 mg/kg. It is filed as functional. The method in brief: as §4

Activity calls are given as the source filed them. The rule behind the calls is not given here.

In turn, `COc1cc(C[C@H](C)N)c(OC)cc1Br` had a 50% effective dose (ED50) in the experiment filed under Rattus norvegicus [1] of 0.56 mg/kg. The Responding in the experiment filed under Rattus norvegicus [2] is reported as 3%; in the experiment filed under Rattus norvegicus [3], 48%; in the experiment listed under Rattus norvegicus [4] it was 63%; in the experiment listed under Rattus norvegicus [5], 82%. For the same compound, the “No. of animals responding/animals receiving drug” value in the experiment filed under Rattus norvegicus [6] is reported as 4; in the experiment filed under Rattus norvegicus [7], 3; in the experiment filed under Rattus norvegicus [8], 3; in the experiment listed under Rattus norvegicus [13], 3. The Response rate in the experiment filed under Rattus norvegicus [9] is recorded as 12; in the experiment filed under Rattus norvegicus [10] it was 10.5; in the experiment listed under Rattus norvegicus [11], 10.8; in the experiment listed under Rattus norvegicus [12], 10.8.
Regarding `CNC(C)Cc1cc(OC)c(Br)cc1OC` (stereo not given), the Ki was 7.7 nM in [14] and 79 nM in [15]. In the experiment listed under Rattus norvegicus [16], the 50% effect level (ED50) was put at a dose of 0.82 mg/kg. The Responding was 50% in the experiment on Rattus norvegicus [17]; 12% in the experiment on Rattus norvegicus [18]; 28% with Rattus norvegicus [19]; 70% in the experiment with Rattus norvegicus [20]; 82% in the experiment with Rattus norvegicus [21]. Also, the Responding entry in the experiment on Rattus norvegicus [22] and in the experiment on Rattus norvegicus [23] was “inactive” each time. Further, the “No. of animals responding/animals receiving drug” value in the experiment on Rattus norvegicus [24] is recorded as 2; in the experiment with Rattus norvegicus [25] it was 3; in the experiment with Rattus norvegicus [26] it was 3; in the experiment with Rattus norvegicus [27], 4; with Rattus norvegicus [28], 5; with Rattus norvegicus [29], 2. The “No. of animals responding/animals receiving drug” value in the experiment with Rattus norvegicus [30] was 3. The Response rate with Rattus norvegicus [31] is 13.3; in the experiment with Rattus norvegicus [32], 8; in the experiment on Rattus norvegicus [33], 11.6; in the experiment with Rattus norvegicus [34] it was 12; in the experiment with Rattus norvegicus [35], 13.6.
